ChEMBL document CHEMBL4346668, “Novel multitarget inhibitors with antiangiogenic and immunomodulator properties” (Eur J Med Chem, 2019)
Active and inactive are the calls of the source. The rule behind the calls is not given here.

How the values were obtained:
A549 [1] = experiment: Effect on VEGFR2 in human A549 cells assessed as membrane VEGFR2 level at 100 uM incubated for 24 hrs by flow cytometric analysis relative to control; assay type: functional
How it was run: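 A549 cells exposed 24 h to compound at 100 µM. Membrane VEGFR-2 stained on fixed cells with Alexa Fluor 647 anti-VEGFR-2; Triton X-100 permeabilization before fixation used for total VEGFR-2. Flow cytometry, % of DMSO control; mean ± SD of three experiments.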

HEK293 = experiment: Antiproliferative activity against HEK293 cells incubated for 2 days by MTT assay; assay type: cell-based; conditions: Homo sapiens, HEK293, 48 h
How it was run: (§1)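 MTT assay. Cells seeded at 3 × 10³/well (HeLa, A549, HMEC-1, HEK-293) or 5 × 10³/well (HT-29, MCF-7) in their growth media with serial compound dilutions from 10 mM DMSO stocks. Incubated 2 days at 37 °C, 5% CO₂, then MTT added for 3 h and formazan dissolved in DMSO. A540 read and viability expressed versus untreated cells. IC₅₀ determined graphically; three independent experiments.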

HMEC-1 [2] = experiment: Antiproliferative activity against HMEC1 cells incubated for 2 days by MTT assay; assay type: cell-based; conditions: Homo sapiens, HMEC-1, 48 h; how it was run: as §1
MCF7 = experiment: Antiproliferative activity against human MCF7 cells incubated for 2 days by MTT assay; assay type: functional, cell-based; conditions: MCF7, 48 h; how it was run: as §1
A549 [3] = experiment: Effect on VEGFR2 in human A549 cells assessed as total VEGFR2 level at 100 uM incubated for 24 hrs by flow cytometric analysis relative to control; assay type: functional
A549 [4] = experiment: Induction of apoptosis in human A549 cells assessed as apoptotic cells at 100 uM incubated for 24 hrs by FITC-Annexin V staining based flow cytometric analysis (reference value: 20%); assay type: functional
A549 [5] = experiment: Antiproliferative activity against human A549 cells incubated for 2 days by MTT assay; assay type: functional, cell-based; conditions: A549, 48 h; how it was run: as §1
HMEC-1 [6] = experiment: Effect on VEGFR2 in HMEC1 cells assessed as membrane VEGFR2 level at 10 uM incubated for 24 hrs by flow cytometric analysis relative to control; assay type: functional, Homo sapiens
How it was run: (§2)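 HMEC-1 cells exposed 24 h to compound. Membrane VEGFR-2 measured on fixed cells stained with Alexa Fluor 647 anti-CD309; total VEGFR-2 measured on lysates or permeabilized cells. Read by flow cytometry as % of DMSO control; mean ± SD of three experiments.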

HT-29 [7] = experiment: Antiproliferative activity against human HT-29 cells incubated for 2 days by MTT assay; assay type: functional, cell-based; conditions: HT-29, 48 h; how it was run: as §1
HMEC-1 [8] = experiment: Effect on VEGFR2 in HMEC1 cells assessed as total VEGFR2 level at 10 uM incubated for 24 hrs by flow cytometric analysis relative to control; assay type: functional, Homo sapiens; how it was run: as §2
HMEC-1 [9] = experiment: Effect on VEGFR2 in HMEC1 cells assessed as membrane VEGFR2 level at 100 uM incubated for 24 hrs by flow cytometric analysis relative to control; assay type: functional, Homo sapiens
How it was run: (§3)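 HMEC-1 cells exposed 24 h to compound at 100 µM. Membrane VEGFR-2 measured on fixed cells stained with Alexa Fluor 647 anti-CD309; total VEGFR-2 measured after Triton X-100 permeabilization before fixation. Read by flow cytometry as % of DMSO control.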

A549 [10] = experiment: Effect on VEGFR2 in human A549 cells assessed as total VEGFR2 level at 10 uM incubated for 24 hrs by flow cytometric analysis relative to control; assay type: functional
HeLa = experiment: Antiproliferative activity against human HeLa cells incubated for 2 days by MTT assay; assay type: functional, cell-based; conditions: 48 h; how it was run: as §1
HMEC-1 [11] = experiment: Effect on VEGFR2 in HMEC1 cells assessed as total VEGFR2 level at 100 uM incubated for 24 hrs by flow cytometric analysis relative to control; assay type: functional, Homo sapiens; how it was run: as §3
A549 [12] = experiment: Effect on VEGFR2 in human A549 cells assessed as membrane VEGFR2 level at 10 uM incubated for 24 hrs by flow cytometric analysis relative to control; assay type: functional
How it was run: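 A549 cells incubated 24 h with compound at 10 µM. Membrane VEGFR-2 (fixed cells) and total VEGFR-2 (permeabilized or lysate) stained with Alexa Fluor 647 anti-CD309 and quantified by flow cytometry relative to DMSO control; mean ± SD of three experiments.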

HMEC-1 [13] = experiment: Antiangiogenic activity against HMEC1 cells assessed as inhibition of tube formation incubated for 20 hrs by matrigel based tube formation assay; assay type: functional, Homo sapiens
How it was run: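 HMEC-1 cells in EGM-2MV medium seeded at 2 x 10⁴ cells/well on Matrigel (10 mg/mL, gelled 30 min at 37°C) and attached for 30 min. Compounds were added at different concentrations and tube formation was assessed after 20 h at 37°C. The minimum concentration at which inhibition began was reported. Data representative of three experiments.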

A549 [14] = experiment: Immunomodulatory activity in human A549 cells assessed as inhibition of PD-L1 level at 100 uM incubated for 24 hrs by confocal laser scanning microscopic method; assay type: functional, cell-based
How it was run: (§4)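 A549 cells on cover glass treated 24 h at 100 µM, permeabilized with PEM-Triton X-100 0.5% and fixed in 3.7% formaldehyde. Direct immunostaining 2 h at 37°C in darkness with anti-PD-L1-AlexaFluor647 (excitation 650, emission 665 nm) and anti-c-Myc-FITC (excitation 488, emission 496–535 nm). Confocal microscopy, 63x oil objective.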

A549 [15] = experiment: Immunomodulatory activity in human A549 cells assessed as reduction in PD-L1 expression level at 100 uM incubated for 24 hrs by ELISA relative to control; assay type: functional; parameters: scale not given: the % may be the effect or the level left
How it was run: (§5)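 A549 cells (3·10⁵/well) treated 24 h with compound; final concentration 100 µM for some compounds and 15 µM for others per table footnote. Lysates protein-normalized by Bradford, and PD-L1 and c-Myc quantified by commercial ELISA kits as % of DMSO-treated cells. Mean ± SD of three experiments.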

A549 [16] = experiment: Antiproliferative activity against human A549 cells at 200 uM incubated for 24 hrs in presence of Jurkat T cells by trypan blue staining based Neubauer chamber method relative to control; assay type: functional
How it was run: (§6)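 Co-culture of 5 × 10⁴ tumor cells/well with 2 × 10⁵ PD-1-expressing Jurkat T cells in 1.5 mL, treated 24 h with compound at 200 µM. Supernatant discarded; tumor cells trypsinized, stained with trypan blue and living cells counted in a Neubauer chamber. Proliferation inhibition (%) attributable to Jurkat presence reported; representative of three experiments.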

HT-29 [17] = experiment: Antiproliferative activity against human HT-29 cells at 200 uM incubated for 24 hrs in presence of Jurkat T cells by trypan blue staining based Neubauer chamber method relative to control; assay type: functional; how it was run: as §6
A549 [18] = experiment: Immunomodulatory activity in human A549 cells assessed as reduction in c-Myc expression level at 100 uM incubated for 24 hrs by ELISA relative to control; assay type: functional; parameters: scale not given: the % may be the effect or the level left; how it was run: as §5
A549 [19] = experiment: Immunomodulatory activity in human A549 cells assessed as inhibition of c-Myc level at 100 uM incubated for 24 hrs by confocal laser scanning microscopic method; assay type: functional, cell-based; how it was run: as §4
[20] = biological target: Programmed cell death 1 ligand 1 (Homo sapiens) (UniProt Q9NZQ7); experiment: Binding affinity to PDL1 (unknown origin) assessed as change in melting temperature at 100 uM by fluorescence based real time RT-PCR analysis
Sequence of Programmed cell death 1 ligand 1 (Homo sapiens) (Q9NZQ7 whole entry): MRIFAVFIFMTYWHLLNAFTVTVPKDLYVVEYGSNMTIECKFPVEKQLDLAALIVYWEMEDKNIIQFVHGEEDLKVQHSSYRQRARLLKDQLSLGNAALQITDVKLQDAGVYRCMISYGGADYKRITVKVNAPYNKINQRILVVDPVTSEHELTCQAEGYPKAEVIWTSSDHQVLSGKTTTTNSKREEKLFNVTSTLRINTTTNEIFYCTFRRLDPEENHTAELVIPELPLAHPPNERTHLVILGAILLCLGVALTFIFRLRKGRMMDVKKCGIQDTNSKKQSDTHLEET

[21] = biological target: Vascular endothelial growth factor receptor 2 (Homo sapiens) (UniProt P35968); experiment: Inhibition of VEGFR2 in HMEC1 cells assessed as phosphorylated VEGFR2 level at 10 uM incubated for 24 hrs by sandwich ELISA; assay type: cell-based
Sequence of Vascular endothelial growth factor receptor 2 (Homo sapiens) (P35968 whole entry): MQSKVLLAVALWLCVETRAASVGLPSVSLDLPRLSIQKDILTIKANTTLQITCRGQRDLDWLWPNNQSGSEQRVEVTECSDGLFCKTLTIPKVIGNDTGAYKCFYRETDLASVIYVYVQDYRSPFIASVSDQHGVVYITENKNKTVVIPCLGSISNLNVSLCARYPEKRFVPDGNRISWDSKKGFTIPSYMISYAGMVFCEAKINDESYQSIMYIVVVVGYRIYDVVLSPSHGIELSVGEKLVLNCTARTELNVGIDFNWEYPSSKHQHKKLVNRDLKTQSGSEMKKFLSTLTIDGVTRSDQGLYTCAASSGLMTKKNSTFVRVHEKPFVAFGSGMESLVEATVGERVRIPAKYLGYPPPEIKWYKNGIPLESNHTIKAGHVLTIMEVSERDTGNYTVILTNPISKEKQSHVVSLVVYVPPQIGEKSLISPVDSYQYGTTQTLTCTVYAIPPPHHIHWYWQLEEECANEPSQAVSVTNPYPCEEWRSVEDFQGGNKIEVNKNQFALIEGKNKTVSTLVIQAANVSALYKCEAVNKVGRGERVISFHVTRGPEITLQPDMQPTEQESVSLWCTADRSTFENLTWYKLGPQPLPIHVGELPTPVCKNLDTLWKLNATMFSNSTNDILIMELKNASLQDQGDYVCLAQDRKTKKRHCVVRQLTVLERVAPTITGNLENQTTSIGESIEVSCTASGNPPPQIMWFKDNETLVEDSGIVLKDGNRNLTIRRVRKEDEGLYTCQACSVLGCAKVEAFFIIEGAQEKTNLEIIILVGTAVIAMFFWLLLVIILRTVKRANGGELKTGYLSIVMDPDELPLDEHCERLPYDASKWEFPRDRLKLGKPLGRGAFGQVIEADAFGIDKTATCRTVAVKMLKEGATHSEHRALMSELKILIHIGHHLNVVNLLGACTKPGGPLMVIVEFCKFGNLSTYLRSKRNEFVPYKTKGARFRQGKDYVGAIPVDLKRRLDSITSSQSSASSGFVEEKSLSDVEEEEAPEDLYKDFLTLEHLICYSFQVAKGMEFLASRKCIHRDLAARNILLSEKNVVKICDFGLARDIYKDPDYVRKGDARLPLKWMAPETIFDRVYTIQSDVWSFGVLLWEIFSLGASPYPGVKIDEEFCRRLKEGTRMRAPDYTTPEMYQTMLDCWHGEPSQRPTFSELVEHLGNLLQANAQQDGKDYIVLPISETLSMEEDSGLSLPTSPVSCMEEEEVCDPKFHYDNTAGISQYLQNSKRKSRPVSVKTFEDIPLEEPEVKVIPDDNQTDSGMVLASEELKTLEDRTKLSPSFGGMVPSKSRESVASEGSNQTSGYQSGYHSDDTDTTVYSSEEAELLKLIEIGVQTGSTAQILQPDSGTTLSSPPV
How it was run: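 HMEC-1 cells (5 × 10⁵/well) grown to 80% confluence, starved 24 h in 0.1% FBS medium, then treated 24 h with compound. Stimulated with VEGF-165 100 ng/ml for 30 min at 37°C. Lysates Bradford-normalized; phospho-VEGFR-2 (Tyr1175) measured by sandwich ELISA, % of DMSO control.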

[22] = biological target: Vascular endothelial growth factor receptor 2 (Homo sapiens) (UniProt P35968)
HMEC-1 [23] = experiment: Antiangiogenic activity against HMEC1 cells assessed as inhibition of neovascularization at 0.01 to 1 uM incubated for 20 hrs; assay type: functional, cell-based; conditions: Homo sapiens
How it was run: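 HMEC-1 cells seeded on Matrigel-coated wells (10 mg/mL Matrigel, gelled 30 min at 37°C) at 2 x 10⁴ cells/well in EGM-2MV medium and allowed to attach 30 min. Compound was then added at 1, 0.1 and 0.01 µM, and tube destruction was assessed after 20 h at 37°C by imaging.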

HMEC-1 [24] = experiment: Ratio of MAC for sorafenib to MAC of test compound for antiangiogenic activity against HMEC1 cells; assay type: functional, Homo sapiens
A549 [25] = experiment: Effect on VEGFR2 in human A549 cells assessed as reduction in membrane VEGFR2 level incubated for 24 hrs by confocal laser scanning microscopic method; assay type: functional, cell-based
How it was run: (§7)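 A549 cells on cover glass treated 24 h with compound at 10 µM, then permeabilized (PEM-Triton X-100 0.5%) and fixed (3.7% formaldehyde). Direct staining 2 h at 37°C in darkness with Alexa Fluor 647 anti-VEGFR-2. Confocal imaging with a 63x oil objective, excitation 650 nm, emission 665 nm.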

A549 [26] = experiment: Effect on VEGFR2 in human A549 cells assessed as inhibition of VEGFR2 protein internalization to nucleus incubated for 24 hrs by confocal laser scanning microscopic method; assay type: functional, cell-based; how it was run: as §7
[27] = biological target: Vascular endothelial growth factor receptor 2 (Homo sapiens) (UniProt P35968); experiment: Inhibition of VEGFR2 in HMEC1 cells assessed as phosphorylated Erk1/2 level at 10 uM incubated for 24 hrs by Western blot analysis relative to control; assay type: cell-based
How it was run: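 HMEC-1 lysates from the phospho-VEGFR-2 experiment (24 h compound, serum starvation, 30 min VEGF-165 stimulation) used at 100 µg protein for SDS gel electrophoresis and PVDF transfer. Blocked in 5% milk/TBST, then probed overnight at 4 °C with anti-phospho-ERK1/2 (T202/[…]) and an HRP secondary. Chemiluminescent detection; β-actin as internal control; quantified versus DMSO control.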

SMILES | IC50 (HEK293) | IC50 (HMEC-1 [2]) | IC50 (MCF7) | Activity (A549 [4]) | IC50 (A549 [5]) | Activity (HMEC-1 [6]) | IC50 (HT-29 [7]) | Activity (HMEC-1 [8]) | Activity (A549 [10]) | IC50 (HeLa) | Activity (A549 [12]) | MAC (HMEC-1 [13]) | Activity (A549 [14]) | Activity (A549 [15]) | Activity (A549 [16]) | Activity (A549 [18]) | Activity (A549 [19]) | ΔTm [20] | Activity [21] | ΔTm [22] | further results
CNC(=O)c1cc(Oc2ccc(NC(=O)Nc3ccc(Cl)c(C(F)(F)F)c3)cc2)ccn1 [SORAFENIB] | 5 µM | 34 µM | 14 µM | 48% | 27 µM | 46% | 17 µM | 64% | 85% | 6.1 µM | 92% | 10 µM | – | – | – | – | – | – | – | – | Activity (A549 [1]): 92%; Activity (A549 [3]): 85%; Activity (HMEC-1 [9]): 46%; Activity (HMEC-1 [11]): 64%
Cc1c(COc2ccc(CN3CCCCC3C(=O)O)cc2Br)cccc1-c1ccccc1 (centres undefined) | 60 µM | – | 20 µM | – | 6 µM | – | 19 µM | – | – | > 100 µM | – | – | Active | 68% | 55% | 60% | Active | 3.68 °C | – | – | Activity (HT-29 [17]): 53%
COc1ccc(/C=C/c2cccc(NC(=O)Nc3ccc(Cl)cc3)c2)cc1 | 1 µM | 1.8 µM | 0.4 µM | 48% | 1.5 µM | 56% | 0.52 µM | 109% | 10% | 0.7 µM | 56% | 0.1 µM | Active | 25% | 86% | 37% | Active | 1.18 °C | inactive | 6.25 °C | Activity (HMEC-1 [23]): Active; Ratio (HMEC-1 [24]): 100; Activity (A549 [25]): Active; Activity (A549 [26]): Active; Activity [27]: inactive
COc1ccc(/C=C/c2cccc(NC(=O)Nc3cccc(Cl)c3)c2)cc1 | 2.4 µM | 2 µM | 4.3 µM | 75% | 7.7 µM | 55% | 3.5 µM | 106% | 32% | 11.3 µM | 52% | 0.1 µM | – | 49% | 76% | 65% | – | 3.91 °C | inactive | 8.35 °C | Ratio (HMEC-1 [24]): 100; Activity (A549 [25]): Active; Activity [27]: inactive
